Results taken from ChEMBL document CHEMBL1157475, “Selective influence on contextual memory: physiochemical properties associated with selectivity of benzodiazepine ligands at GABAA receptors containing the alpha5 subunit” (J Med Chem, 2008).
Activity calls are given as the source filed them. The rule behind the calls is not given here.

Columns and labels:
[1] = target: T1, GABA-A receptor; alpha-1/beta-3/gamma-2 (Homo sapiens, UniProt P14867+P18507+P28472); assay: Binding affinity to GABAA alpha-1-beta-3-gamma-2 receptor; assay type: protein-complex assay
T1 sequence (P14867 whole entry): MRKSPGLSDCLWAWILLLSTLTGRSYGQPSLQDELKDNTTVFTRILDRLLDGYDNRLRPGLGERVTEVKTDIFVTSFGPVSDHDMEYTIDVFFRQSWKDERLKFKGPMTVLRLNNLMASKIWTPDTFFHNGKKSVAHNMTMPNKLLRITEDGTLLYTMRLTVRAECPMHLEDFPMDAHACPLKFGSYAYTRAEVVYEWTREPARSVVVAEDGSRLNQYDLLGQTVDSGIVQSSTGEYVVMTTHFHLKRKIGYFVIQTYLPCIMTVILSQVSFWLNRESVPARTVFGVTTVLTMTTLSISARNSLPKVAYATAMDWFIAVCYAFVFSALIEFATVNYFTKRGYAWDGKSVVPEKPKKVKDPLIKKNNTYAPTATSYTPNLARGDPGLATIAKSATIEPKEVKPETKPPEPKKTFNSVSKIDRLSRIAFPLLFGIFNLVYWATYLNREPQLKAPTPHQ
T1 sequence (P18507 whole entry): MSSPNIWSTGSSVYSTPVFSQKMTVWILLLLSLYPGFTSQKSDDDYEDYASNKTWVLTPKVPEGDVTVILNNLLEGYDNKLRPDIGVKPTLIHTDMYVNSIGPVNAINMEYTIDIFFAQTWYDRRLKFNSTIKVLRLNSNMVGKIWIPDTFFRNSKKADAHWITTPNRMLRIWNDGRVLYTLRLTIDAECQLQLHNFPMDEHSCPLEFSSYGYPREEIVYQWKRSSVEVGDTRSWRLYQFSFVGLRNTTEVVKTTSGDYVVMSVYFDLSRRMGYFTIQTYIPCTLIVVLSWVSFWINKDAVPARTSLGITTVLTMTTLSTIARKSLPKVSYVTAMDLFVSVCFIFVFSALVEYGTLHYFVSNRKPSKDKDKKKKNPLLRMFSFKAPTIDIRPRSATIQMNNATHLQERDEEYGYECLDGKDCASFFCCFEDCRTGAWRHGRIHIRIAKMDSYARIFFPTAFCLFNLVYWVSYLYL
T1 sequence (P28472 whole entry): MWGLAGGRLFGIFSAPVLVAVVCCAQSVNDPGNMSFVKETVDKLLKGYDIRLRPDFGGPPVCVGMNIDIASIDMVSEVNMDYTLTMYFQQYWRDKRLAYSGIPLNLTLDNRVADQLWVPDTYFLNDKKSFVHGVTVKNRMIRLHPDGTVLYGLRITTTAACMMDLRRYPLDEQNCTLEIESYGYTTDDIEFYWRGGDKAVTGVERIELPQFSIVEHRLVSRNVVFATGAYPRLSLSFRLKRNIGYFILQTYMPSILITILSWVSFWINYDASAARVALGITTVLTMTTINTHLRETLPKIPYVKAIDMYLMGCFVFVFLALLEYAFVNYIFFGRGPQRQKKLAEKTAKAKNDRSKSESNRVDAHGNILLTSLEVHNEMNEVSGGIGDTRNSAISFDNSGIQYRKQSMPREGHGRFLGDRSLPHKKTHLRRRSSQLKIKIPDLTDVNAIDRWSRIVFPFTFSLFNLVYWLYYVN

[2] = target: T2, Gamma-aminobutyric acid receptor subunit alpha-5 (Homo sapiens, UniProt P18507+P31644+P47870); assay: Binding affinity to GABAA alpha-5-beta-2-gamma-2 receptor
T2 sequence (P31644 whole entry): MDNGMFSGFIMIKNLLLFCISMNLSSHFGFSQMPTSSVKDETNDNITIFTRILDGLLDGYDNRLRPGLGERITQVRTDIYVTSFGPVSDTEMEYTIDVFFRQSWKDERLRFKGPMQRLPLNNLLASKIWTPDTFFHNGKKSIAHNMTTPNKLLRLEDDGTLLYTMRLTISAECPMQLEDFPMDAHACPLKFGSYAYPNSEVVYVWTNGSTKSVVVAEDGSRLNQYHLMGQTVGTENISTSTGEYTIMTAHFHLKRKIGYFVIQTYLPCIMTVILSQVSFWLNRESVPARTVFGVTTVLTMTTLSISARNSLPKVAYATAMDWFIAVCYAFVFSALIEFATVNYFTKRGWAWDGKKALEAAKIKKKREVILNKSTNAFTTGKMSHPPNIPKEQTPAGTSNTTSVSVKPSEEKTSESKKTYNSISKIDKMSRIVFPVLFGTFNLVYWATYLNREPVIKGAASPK
In short: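 Sf-9 insect cells infected with baculovirus carrying α5, β2 and γ2 subunits in equimolar ratio (2 MOI), harvested 60 h post-infection, then homogenized in 50 mM Tris-HCl pH 7.7. Incubated 90 min at 0 °C in triplicate; filtration and scintillation counting.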

[3] = target: T3, Gamma-aminobutyric acid receptor subunit alpha-1 (Homo sapiens, UniProt P14867+P18507+P47870); assay: Binding affinity to GABAA alpha-1-beta-2-gamma-2 receptor
T3 sequence (P14867 whole entry): T1 sequence (P14867 whole entry)

[4] = target: T2, Gamma-aminobutyric acid receptor subunit alpha-5; assay: Displacement of [3H]Ro15-4513 from GABAA alpha-5-beta-2-gamma-2 receptor expressed in Sf9 baculovirus system
In short: (§1)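 Homogenates of Sf-9 cells infected 60 h earlier with baculoviruses for each of the three subunits (2 MOI, equimolar), in 50 mM Tris-HCl pH 7.7. Competition against 0.5–1.0 nM [3H]-Ro15-4513, with unlabeled ligand from 40 pM to 10 µM (ethanol below 0.1%). Incubated 90 min at 0 °C, in triplicate. Separated by rapid filtration and read by scintillation counting.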

[5] = target: T3, Gamma-aminobutyric acid receptor subunit alpha-1; assay: Displacement of [3H]Ro15-4513 from GABAA alpha-1-beta-2-gamma-2 receptor expressed in Sf9 baculovirus system; in short: as §1
[6] = target: GABA-A receptor; alpha-2/beta-3/gamma-2 (Homo sapiens) (UniProt P18507+P28472+P47869); assay: Activity at GABAA alpha-2-beta-3-gamma-2 receptor expressed in Xenopus oocytes assessed as potentiation of GABA-induced chloride current at 1 uM; assay type: cell-based; conditions: Oocyte
[7] = Selectivity for GABAA alpha-5-beta-3-gamma-2 receptor over GABAA alpha-2-beta-3-gamma-2 receptor
Mus musculus [8] = assay: Anticonvulsant activity in C57BL/6J mouse assessed as inhibition of increase in excitatory tone in brain at 30 mg/kg, ip; assay type: functional, organism-based; set-up: dose 30 mg/kg
Mus musculus [9] = assay: Inhibition of scopolamine-induced impairment of contextual memory in C57BL/6J mouse at 10 mg/kg, ip after 24 hrs; assay type: functional, organism-based; set-up: dose 10 mg/kg
In short: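 Male C57Bl/6 mice, 7–12 weeks old, given ip vehicle (0.9% saline with 2.5% encapsin), scopolamine 1.5 mg/kg, or scopolamine plus ligand. After 20 min: context exposure, then three 33 s tones (85 dB, 2.9 kHz), each ending with a 0.75 mA footshock. Freezing scored over 4 min in the same context 24 h later.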

[10] = target: T4, GABA A receptor alpha-4/beta-3/gamma-2 (Homo sapiens, UniProt P18507+P28472+P48169); assay: Activity at GABAA alpha-4-beta-3-gamma-2 receptor expressed in Xenopus oocytes assessed as potentiation of GABA-induced chloride current at 1 uM; assay type: cell-based; conditions: Oocyte
T4 sequence (P48169 whole entry, one chain of several): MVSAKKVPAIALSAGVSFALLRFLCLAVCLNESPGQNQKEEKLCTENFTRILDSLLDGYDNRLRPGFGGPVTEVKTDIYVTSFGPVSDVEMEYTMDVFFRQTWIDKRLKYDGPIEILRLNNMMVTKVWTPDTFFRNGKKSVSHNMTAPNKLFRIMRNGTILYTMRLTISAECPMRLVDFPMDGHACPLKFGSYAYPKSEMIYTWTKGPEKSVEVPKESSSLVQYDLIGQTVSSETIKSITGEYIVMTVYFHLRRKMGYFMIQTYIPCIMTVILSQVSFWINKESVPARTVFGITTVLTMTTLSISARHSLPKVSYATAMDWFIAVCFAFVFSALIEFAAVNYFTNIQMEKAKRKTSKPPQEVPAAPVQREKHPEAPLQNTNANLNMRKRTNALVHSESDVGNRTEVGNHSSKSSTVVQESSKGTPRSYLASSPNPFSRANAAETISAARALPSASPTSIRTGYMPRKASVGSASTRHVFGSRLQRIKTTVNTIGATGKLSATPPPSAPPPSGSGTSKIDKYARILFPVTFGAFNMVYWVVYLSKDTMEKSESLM

[11] = Selectivity for GABAA alpha-5-beta-3-gamma-2 receptor over GABAA alpha-4-beta-3-gamma-2 receptor
[12] = Selectivity for GABAA alpha-5-beta-3-gamma-2 receptor over GABAA alpha-6-beta-3-gamma-2 receptor
[13] = target: T4, GABA A receptor alpha-4/beta-3/gamma-2; assay: Binding affinity to GABAA alpha-4-beta-3-gamma-2 receptor; assay type: protein-complex assay
[14] = target: T5, GABA-A receptor; alpha-6/beta-3/gamma-2 (Homo sapiens, UniProt P18507+P28472+Q16445); assay: Binding affinity to GABAA alpha-6-beta-3-gamma-2 receptor; assay type: protein-complex assay
T5 sequence (Q16445 whole entry, one chain of several): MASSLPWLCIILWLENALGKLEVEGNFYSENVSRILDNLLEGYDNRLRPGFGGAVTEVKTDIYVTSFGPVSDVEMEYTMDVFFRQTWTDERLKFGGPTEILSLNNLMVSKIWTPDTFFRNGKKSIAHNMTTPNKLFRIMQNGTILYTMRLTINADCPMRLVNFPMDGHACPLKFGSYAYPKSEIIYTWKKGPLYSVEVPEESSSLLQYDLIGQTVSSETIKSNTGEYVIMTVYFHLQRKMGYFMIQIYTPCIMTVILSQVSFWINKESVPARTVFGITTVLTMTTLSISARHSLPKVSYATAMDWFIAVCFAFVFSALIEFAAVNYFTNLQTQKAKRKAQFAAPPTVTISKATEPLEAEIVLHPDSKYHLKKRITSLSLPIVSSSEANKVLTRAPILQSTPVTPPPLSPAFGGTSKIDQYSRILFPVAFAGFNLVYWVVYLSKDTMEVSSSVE

[15] = Selectivity for GABAA alpha-5-beta-3-gamma-2 receptor over GABAA alpha-1-beta-3-gamma-2 receptor
[16] = target: T5, GABA-A receptor; alpha-6/beta-3/gamma-2; assay: Activity at GABAA alpha-6-beta-3-gamma-2 receptor expressed in Xenopus oocytes assessed as potentiation of GABA-induced chloride current at 1 uM; assay type: cell-based; conditions: Oocyte
[17] = Selectivity for GABAA alpha-5-beta-3-gamma-2 receptor over GABAA alpha-3-beta-3-gamma-2 receptor

SMILES | Ki [1] [nM] | Kd [2] [nM] | Kd [3] [nM] | other results
Cn1c(=O)c2cc(Cl)ccc2n2cnc(CCl)c12 | 500 |  |  | Ki [2]: 500 nM
COc1ccc(-n2nc3c4ccccc4[nH]cc-3c2=O)cc1 |  | 5 | 0.1 | 
CSC1SC(C(=O)c2cccc([N+](=O)[O-])c2)C2CC(C)(C)CC(=O)C12 (stereo unspecified) |  |  |  | IC50 [4]: > 10000 nM; IC50 [5]: > 10000 nM
C#Cc1ccc2c(c1)C(c1ccccc1)=NCC(=O)N2C |  | 7 | 76 | 
CC(=O)NC1N=C(c2ccccc2)c2ccccc2NC1=O (stereo unspecified) |  |  |  | IC50 [4]: > 10000 nM; IC50 [5]: > 10000 nM
COCc1c(C(=O)OC(C)C)ncc2[nH]c3ccc(OCc4ccccc4)cc3c12 [ABECARNIL] |  | 8.4 | 1 | 
CCOCc1ncn2c3ccc(Cl)cc3c(=O)n(C)c12 | 500 |  |  | Ki [2]: 83 nM
Cn1c(=O)c2cc(Cl)ccc2n2cnc(C(=O)OCC3CC3)c12 | 16.4 |  |  | Ki [2]: 9.8 nM
CSC1SC(C(=O)c2ccc(Cl)cc2)C2CC(C)(C)CC(=O)C12 (stereo unspecified) |  |  |  | IC50 [4]: 210 nM; IC50 [5]: 580 nM
CCOc1cc2c(cn1)[nH]c1ccccc12 |  | 826 | 1.2 | 
CCOC(=O)c1cc2c(cn1)[nH]c1ccccc12 |  |  | 1 | 
CCc1ncn2c3ccc(Cl)cc3c(=O)n(C)c12 | 408 |  |  | Ki [2]: 182 nM
CCCCC(=O)c1ncn2c3ccc(Cl)cc3c(=O)n(C)c12 | 1580 |  |  | Ki [2]: 166 nM
Cc1nn(Cc2nc(-c3cccc([N+](=O)[O-])c3)cs2)c(C)c1Br |  |  |  | IC50 [4]: > 10000 nM; IC50 [5]: > 10000 nM
CCOC(=O)c1ncn2c1[C@@H]1CCN1C(=O)c1cc(C#C[Si](C)(C)C)ccc1-2 |  | 2.6 | 83 | 
Cn1c(=O)c2cc(Cl)ccc2n2cnc(CO)c12 | > 300 |  |  | Ki [2]: > 300 nM
Cn1c(=O)c2cc(C#C[Si](C)(C)C)ccc2n2cnc(C(=O)OC(C)(C)C)c12 |  | 58 | 197 | 

SMILES | Ki [1] [nM] | Kd [2] [nM] | Kd [3] [nM] | other results
COC(=O)c1cc2c(cn1)[nH]c1ccccc12 [BETA-CCM] |  | 58 | 1 | 
CCOC(=O)c1ncn2c3ccc(C#C[Si](C)(C)C)cc3c(=O)n(C)c12 |  | 5 | 121 | 
CC(=O)c1ncn2c3ccc(Cl)cc3c(=O)n(C)c12 | 17500 |  |  | Ki [2]: 2610 nM
CCOC(=O)c1ncn2c1C1CCCN1C(=O)c1cc(C#C[Si](C)(C)C)ccc1-2 (stereo unspecified) |  | 4 | 200 | 
COCc1ncn2c1CN(C)C(=O)c1cc(Cl)ccc1-2 | 920 |  |  | Activity [6]: 4%; Selectivity ratio [7]: 20; Activity (Mus musculus [8]): Active; Activity (Mus musculus [9]): Active; Activity [10]: 4%; Activity [11]: 20; Activity [12]: 20; Ki [13]: > 300 nM; Ki [14]: 9000 nM; Selectivity ratio [15]: 20; Activity [16]: 4%; Selectivity Index [17]: 20
CCCCCc1ncn2c3ccc(Cl)cc3c(=O)n(C)c12 | 2050 |  |  | Ki [2]: 369 nM
O=C1C2C=Nc3ccccc3C2=NN1c1ccccc1 (stereo unspecified) [CGS-8216] |  | 200 | 8.3 | 
CSc1nccc(-c2ccc(S(=O)(=O)Nc3ccc(Cl)cc3)s2)n1 |  |  |  | IC50 [4]: > 10000 nM; IC50 [5]: 470 nM
O=C1C2C=Nc3ccccc3C2=NN1c1ccc(Cl)cc1 (stereo unspecified) [CGS-9896] |  | 40 | 0.3 | 
CCOC(=O)c1[nH]cc2nc3cc(OC)c(OC)cc3c-2c1CC |  | 1 | 8 | 
Cn1c(=O)c2cc(Cl)ccc2n2cnc(C(=O)OC(C)(C)C)c12 | 17.3 |  |  | Ki [2]: 0.65 nM
CN1C(=O)CN=C(c2ccccc2)c2ccccc21 |  |  |  | IC50 [4]: > 10000 nM; IC50 [5]: > 10000 nM
Nc1c(C(=O)c2ccc(Cl)cc2)sc2ccccc12 |  |  |  | IC50 [4]: 1000 nM; IC50 [5]: 1000 nM
CCCOc1cc2c(cn1)[nH]c1ccccc12 |  | 591 | 5 | 
CC(C)(C)OC(=O)c1cc2c3ccccc3nc-2c[nH]1 |  | 111 | 1 | 
CSC1SC(C(=O)c2ccc(Cl)cc2)C2CCCC(=O)C12 (stereo unspecified) |  |  |  | IC50 [4]: 550 nM; IC50 [5]: 580 nM
